{"source": "ChEMBL document CHEMBL1142109", "about": "“Arzanol, an anti-inflammatory and anti-HIV-1 phloroglucinol alpha-Pyrone from Helichrysum italicum ssp. microphyllum” (J Nat Prod, 2007)", "key": {"[1]": {"organism": "Homo sapiens", "experiment": "(§1) Inhibition of TNFalpha activated NF-kappaB dependent transactivation of HIV-1 LTR Luc in 5.1 cells", "type": "cell-based", "procedure,_shortened": "(§2)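 A T cell line stably carrying HIV-1 LTR-driven luciferase was preincubated with increasing concentrations for 30 min, then stimulated with TNFα (2 ng/mL) for 6 h. Cells were lysed in Tris-phosphate buffer pH 7.8 with Triton X-100. Luciferase was read and normalized to Bradford protein (RLU/µg) after subtracting lysis-buffer background. Results are fold induction over untreated cells, with at least three repeats.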"}, "[2]": {"tested_on": "Monocyte", "experiment": "Inhibition of IL8 production in LPS-stimulated human primary monocytes by ELISA", "type": "functional"}, "[3]": {"tested_on": "Monocyte", "experiment": "Inhibition of IL1-beta production in LPS-stimulated human primary monocytes by ELISA", "type": "functional", "procedure,_shortened": "(§3)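 Primary monocytes from healthy donors were seeded at (1-2) × 10^6 cells/well at 37 °C/5% CO2. Nonadherent cells were removed and the medium replaced with RPMI-1640 plus 1% human serum. Cells were preincubated with increasing compound concentrations for 30 min, then stimulated with LPS (10 ng/mL) for 24 h. Supernatants were cleared at 10000g for 10 min. Cytokines were measured by ELISA and PGE2 by EIA.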"}, "[4]": {"tested_on": "Monocyte", "experiment": "Inhibition of PGE2 production in LPS-stimulated human primary monocytes by ELISA", "type": "functional", "procedure,_shortened": "as §3"}, "[5]": {"tested_on": "Human immunodeficiency virus 1", "experiment": "Inhibition of VSV-pseudotyped HIV1 replication in Jurkat T cells", "type": "functional, organism-based", "procedure,_shortened": "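Jurkat T cells (10^6/mL) pretreated 30 min with increasing concentrations before infection with VSV-pseudotyped pNL4-3.Luc.R-E- virus (Env-, Vpr-; stock made in 293T cells), 200 ng HIV-1 gag p24 per culture. After 24 h the cells were washed twice in PBS and luciferase activity in the lysates was read as % of infected untreated cells. Mean ± SD of three independent experiments.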"}, "[6]": {"tested_on": "Monocyte", "experiment": "Inhibition of IL6 production in LPS-stimulated human primary monocytes by ELISA", "type": "functional", "procedure,_shortened": "as §3"}, "[7]": {"experiment": "as §1", "type": "cell-based", "conditions": "Homo sapiens", "procedure,_shortened": "as §2"}, "[8]": {"tested_on": "Monocyte", "experiment": "Inhibition of TNFalpha production in LPS-stimulated human primary monocytes by ELISA", "type": "functional", "procedure,_shortened": "as §3"}}, "note": "Calls of active or inactive are those of the source. The calls are words filed in the database; no cut-off is given here.", "data": [{"smiles": "C=C(CO)[C@@H]1Cc2cc(C(C)=O)ccc2O1", "values": [{"measurement": "Activity", "setting": "[1]", "value": "inactive"}]}, {"smiles": "C=C(CO)[C@H]1Oc2ccc(C(C)=O)cc2[C@H]1OC(C)=O", "values": [{"measurement": "Activity", "setting": "[1]", "value": "inactive"}]}, {"smiles": "CCc1oc(=O)c(Cc2c(O)c(CC=C(C)C)c(O)c(C(C)=O)c2O)c(O)c1C", "note": "[ARZANOL]", "values": [{"measurement": "IC50", "setting": "[2]", "value": 21.8, "unit": "µM"}, {"measurement": "IC50", "setting": "[3]", "value": 5.6, "unit": "µM"}, {"measurement": "IC50", "setting": "[4]", "value": 18.7, "unit": "µM"}, {"measurement": "Activity", "setting": "[5]", "value": "Dose-dependent effect"}, {"measurement": "IC50", "setting": "[6]", "value": 13.3, "unit": "µM"}, {"measurement": "IC50", "setting": "[7]", "value": 5, "unit": "µM"}, {"measurement": "IC50", "setting": "[8]", "value": 9.2, "unit": "µM"}]}, {"smiles": "CCc1oc(=O)c(Cc2c(O)c(C)c(CC)oc2=O)c(O)c1C", "note": "[HELIPYRONE]", "values": [{"measurement": "IC50", "setting": "[7]", "value": 8.7, "unit": "µM"}]}, {"smiles": "CCC(C)C(=O)C(C)c1oc(=O)c(C)c(O)c1C", "note": "(stereo not drawn)", "values": [{"measurement": "Activity", "setting": "[1]", "value": "inactive"}]}, {"smiles": "C=C(COC(C)=O)[C@H]1Oc2ccc(C(C)=O)cc2[C@H]1OC(C)=O", "values": [{"measurement": "Activity", "setting": "[1]", "value": "inactive"}]}, {"smiles": "C=C(COC(C)=O)[C@@H]1Cc2cc(C(C)=O)ccc2O1", "values": [{"measurement": "Activity", "setting": "[1]", "value": "inactive"}]}]}
